Experimental findings from ChEMBL document CHEMBL1765051 (J Med Chem, 2011) are described below.

The subject of experiment [1] is Human immunodeficiency virus 1. Kind of experiment: Antiviral activity against HIV1 3B harboring reverse transcriptase Y181I mutant infected in human CEM cells assessed as inhibition of syncytia formation. It counts as functional, organism-based. As to conditions: Human immunodeficiency virus 1, 3B, CCRF-CEM.
Experiment [2] relates to Human immunodeficiency virus 1. Kind of experiment: Ratio of EC50 for HIV1 3B harboring reverse transcriptase L100I mutant to EC50 for wild type HIV1 3B. It is filed as functional.
Experiment [3] concerns Human immunodeficiency virus 1. In words: Ratio of EC50 for HIV1 3B harboring reverse transcriptase Y188L mutant to EC50 for wild type HIV1 3B. It counts as functional.
Experiment [4] concerns the target Human immunodeficiency virus type 1 reverse transcriptase (Human immunodeficiency virus 1, UniProt Q72547, K101E). In words: Inhibition of HIV-1 reverse transcriptase K101E mutant-mediated polymerization reaction after 30 mins. In short, it runs like this:
(§1)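 Recombinant mutant HIV-1 RT started reactions containing 50 mM Tris-HCl pH 7.8, 5 mM DTT, 300 mM glutathione, 0.5 mM EDTA, 150 mM KCl, 5 mM MgCl2, BSA, 0.06% Triton X-100, 2.8 μM [3H]dGTP, 0.1 mM poly(rC)/oligo(dG) and varying compound. Incubated 30 min at 37°C, stopped with yeast RNA/pyrophosphate/TCA, acid-insoluble radioactivity counted; IC50 = 50% polymerization inhibition; mean ± SD, ≥2 independent experiments.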

The subject of experiment [5] is Human immunodeficiency virus 1. Kind of experiment: Antiviral activity against HIV1 3B harboring reverse transcriptase Y188H mutant infected in human CEM cells assessed as inhibition of syncytia formation. It counts as functional, organism-based. The settings on record: Human immunodeficiency virus 1, 3B, CCRF-CEM.
Experiment [6] concerns Human immunodeficiency virus 1. Kind of experiment: Ratio of EC50 for HIV1 3B harboring reverse transcriptase G190E mutant to EC50 for wild type HIV1 3B. It is filed as functional.
The test system of experiment [7] is Human immunodeficiency virus 1. In words: Antiviral activity against HIV1 3B harboring reverse transcriptase Y181C mutant infected in human CEM cells assessed as inhibition of syncytia formation. It counts as functional, organism-based. The settings on record: Human immunodeficiency virus 1, 3B, CCRF-CEM.
In experiment [8] the test system is Human immunodeficiency virus 1. Kind of experiment: Antiviral activity against HIV1 3B harboring reverse transcriptase G190E mutant infected in human CEM cells assessed as inhibition of syncytia formation. As to conditions: Human immunodeficiency virus 1, 3B, CCRF-CEM. It is filed as functional, organism-based.
Experiment [9] has as its system Human immunodeficiency virus 1. Kind of experiment: Antiviral activity against HIV1 3B harboring reverse transcriptase K103N mutant infected in human CEM cells assessed as inhibition of syncytia formation. It is filed as functional, organism-based. As to conditions: Human immunodeficiency virus 1, 3B, CCRF-CEM.
For experiment [10], the system named is Human immunodeficiency virus 2. Kind of experiment: Antiviral activity against wild type HIV2 infected in human CEM cells assessed as inhibition of syncytia formation. It is filed as functional, organism-based. As to conditions: Human immunodeficiency virus 2, CCRF-CEM.
Experiment [11] addresses Human immunodeficiency virus type 1 reverse transcriptase (Human immunodeficiency virus 1, UniProt Q72547, E138K). Kind of experiment: Inhibition of HIV-1 reverse transcriptase E138K mutant-mediated polymerization reaction after 30 mins. The method in brief:
as §1

In experiment [12] the test system is Human immunodeficiency virus 1. Kind of experiment: Ratio of EC50 for HIV1 3B harboring reverse transcriptase N136A/Q/K mutant to EC50 for wild type HIV1 3B. It is filed as functional.
Experiment [13] concerns Human immunodeficiency virus 1. In words: Antiviral activity against HIV1 3B harboring reverse transcriptase N136A/Q/K mutant infected in human CEM cells assessed as inhibition of syncytia formation. The settings on record: Human immunodeficiency virus 1, 3B, CCRF-CEM. It counts as functional, organism-based.
Experiment [14] has as its system Human immunodeficiency virus 1. In words: Ratio of EC50 for HIV1 3B harboring reverse transcriptase Y188H mutant to EC50 for wild type HIV1 3B. It counts as functional.
Experiment [15] has as its system Human immunodeficiency virus 1. Kind of experiment: Ratio of EC50 for HIV1 3B harboring reverse transcriptase Y181C mutant to EC50 for wild type HIV1 3B. It counts as functional.
Experiment [16] concerns Human immunodeficiency virus 1. In words: Antiviral activity against HIV1 3B harboring reverse transcriptase E138D mutant infected in human CEM cells assessed as inhibition of syncytia formation. It counts as functional, organism-based. As to conditions: Human immunodeficiency virus 1, 3B, CCRF-CEM.
In experiment [17] the test system is Human immunodeficiency virus 1. In words: Ratio of EC50 for HIV1 3B harboring reverse transcriptase V106A mutant to EC50 for wild type HIV1 3B. It counts as functional.
For experiment [18], the system named is Human immunodeficiency virus 1. Kind of experiment: Antiviral activity against wild type HIV1 3B infected in human CEM cells assessed as inhibition of syncytia formation. The settings on record: Human immunodeficiency virus 1, 3B, CCRF-CEM. It counts as functional, organism-based.
Experiment [19] has as its system Human immunodeficiency virus 1. Kind of experiment: Antiviral activity against HIV1 3B harboring reverse transcriptase L100I mutant infected in human CEM cells assessed as inhibition of syncytia formation. It counts as functional, organism-based. As to conditions: Human immunodeficiency virus 1, 3B, CCRF-CEM.
The test system of experiment [20] is Human immunodeficiency virus 1. In words: Antiviral activity against HIV1 3B harboring reverse transcriptase E138K mutant infected in human CEM cells assessed as inhibition of syncytia formation. It counts as functional, organism-based. As to conditions: Human immunodeficiency virus 1, 3B, CCRF-CEM.
For experiment [21], the system named is Human immunodeficiency virus 1. Kind of experiment: Ratio of EC50 for HIV1 3B harboring reverse transcriptase E138K mutant to EC50 for wild type HIV1 3B. It counts as functional.
The nature of experiment [22]: Inhibition of HIV-1 reverse transcriptase […] and E138K mutant-mediated polymerization reaction after 30 mins. More on the design: species or system Human immunodeficiency virus 1. The method in brief:
as §1

Experiment [23] concerns Human immunodeficiency virus 1. Kind of experiment: Ratio of EC50 for HIV1 3B harboring reverse transcriptase Y181I mutant to EC50 for wild type HIV1 3B. It is filed as functional.
In experiment [24] the test system is Human immunodeficiency virus 1. Kind of experiment: Antiviral activity against HIV1 3B harboring reverse transcriptase V179N mutant infected in human CEM cells assessed as inhibition of syncytia formation. It is filed as functional, organism-based. As to conditions: Human immunodeficiency virus 1, 3B, CCRF-CEM.
Experiment [25] concerns Human immunodeficiency virus 1. In words: Antiviral activity against HIV1 3B harboring reverse transcriptase V106A mutant infected in human CEM cells assessed as inhibition of syncytia formation. It is filed as functional, organism-based. The settings on record: Human immunodeficiency virus 1, 3B, CCRF-CEM.
Experiment [26] concerns Human immunodeficiency virus 1. In words: Ratio of EC50 for HIV1 3B harboring reverse transcriptase K103N mutant to EC50 for wild type HIV1 3B. It is filed as functional.
In experiment [27] the test system is Human immunodeficiency virus 1. Kind of experiment: Antiviral activity against HIV1 3B harboring reverse transcriptase Y188L mutant infected in human CEM cells assessed as inhibition of syncytia formation. It is filed as functional, organism-based. The settings on record: Human immunodeficiency virus 1, 3B, CCRF-CEM.
For experiment [28], the system named is Human immunodeficiency virus 1. Kind of experiment: Antiviral activity against wild type HIV1 infected in human CEM cells assessed as inhibition of syncytia formation. As to conditions: Human immunodeficiency virus 1, CCRF-CEM. It is filed as functional, organism-based.
The target in experiment [29] is Human immunodeficiency virus type 1 reverse transcriptase (Human immunodeficiency virus 1, UniProt Q72547). In words: Inhibition of wild type HIV-1 reverse transcriptase-mediated polymerization reaction after 30 mins.

Converted amounts (≈) assume the structure as drawn.

`Cc1cn([C@@H]2O[C@H](CO[Si](C)(C)C(C)(C)C)[C@@]3(OS(=O)(=O)C=C3N)[C@H]2O[Si](C)(C)C(C)(C)C)c(=O)[nH]c1=O`: the EC50 – broadly, the concentration that produces a half-maximal response – was > 10 µg/mL in experiment [1]; > 3.3 µg/mL in [5]; 2 µg/mL (≈ 3.39 µM) in experiment [7]; > 10 µg/mL in experiment [8]; 0.23 µg/mL (≈ 0.39 µM) in experiment [9]; > 20 µM in [10]. Further, the EC50 was > 50 µg/mL in experiment [13]; 0.01 µg/mL (≈ 0.017 µM) in experiment [16]; 0.03 µg/mL (≈ 0.0509 µM) in experiment [18]; 0.07 µg/mL (≈ 0.119 µM) in experiment [19]; > 3 µg/mL in [20]; 0.22 µg/mL (≈ 0.373 µM) in experiment [24]. For the same molecule, the EC50 was 1.9 µg/mL (≈ 3.22 µM) in experiment [25] and > 10 µg/mL in [27]. For the same molecule, the “Ratio EC50” value worked out at 7 in experiment [2]; 30 in [3]; 30 in [6]; 30 in experiment [12]; 30 in experiment [14]; 30 in [15]. In addition, the “Ratio EC50” value in [17] was 30; in experiment [21], 30; in experiment [23], 30; in experiment [26] it was 7. Moreover, the figures for the IC50 in [4], in [11] and in experiment [22] were ≥ 170 µM, > 170 µM and > 100 µg/mL, respectively.
For `Cc1cn([C@@H]2O[C@H](CO[Si](C)(C)C(C)(C)C)[C@@]3(OS(=O)(=O)C=C3NC(=O)C(N)=O)[C@H]2O[Si](C)(C)C(C)(C)C)c(=O)n(C)c1=O`, the EC50 was > 7 µM in experiment [10] and 28 nM in experiment [28].
With `Cc1cn([C@@H]2O[C@H](CO[Si](C)(C)C(C)(C)C)[C@@]3(OS(=O)(=O)C=C3N)[C@H]2O[Si](C)(C)C(C)(C)C)c(=O)[nH]c1=S`, the results for the EC50 in experiment [10] and in experiment [28] were > 2 µM and 170 nM, respectively.
The like results for `Cc1cn([C@@H]2O[C@H](CO[Si](C)(C)C(C)(C)C)[C@@]3(OC(=O)N=C3N)[C@H]2O[Si](C)(C)C(C)(C)C)c(=O)n(C)c1=O` were, in that order, > 35 µM and 5800 nM.
Consider `Cc1cn([C@@H]2O[C@H](CO[Si](C)(C)C(C)(C)C)[C@]3(C=CS(=O)(=O)O3)[C@H]2O[Si](C)(C)C(C)(C)C)c(=O)n(C)c1=O`, for which the EC50 was > 2 µM in experiment [10] and 150 nM in [28]. Besides, half-maximal inhibition in experiment [29] (IC50) was put at 3300 nM.
Take `CC1=CN([C@@H]2O[C@H](CO[Si](C)(C)C(C)(C)C)[C@@]3(OS(=O)(=O)C=C3N)[C@H]2O[Si](C)(C)C(C)(C)C)C(=O)NC1`: the concentration for a half-maximal effect (EC50) is > 10 µM in experiment [10] and 100 nM in [28].
Consider `CC(C)(C)[Si](C)(C)OC[C@H]1O[C@@H](n2cnc3c(N)ncnc32)[C@H](O[Si](C)(C)C(C)(C)C)[C@]12OS(=O)(=O)C=C2N`, for which the results for the EC50 in experiment [10] and in experiment [28] were > 10 µM and 50 nM, respectively.
The like results for `Cn1cnc2c(ncn2[C@@H]2O[C@H](CO[Si](C)(C)C(C)(C)C)[C@@]3(OS(=O)(=O)C=C3N)[C@H]2O[Si](C)(C)C(C)(C)C)c1=O` were, in that order, > 150 µM and 60 nM.
The like results for `CNC(=O)c1cnnn1[C@@H]1O[C@H](CO[Si](C)(C)C(C)(C)C)[C@@]2(OS(=O)(=O)C=C2N)[C@H]1O[Si](C)(C)C(C)(C)C` were, in that order, > 7 µM and 80 nM.
Regarding `Cc1cn([C@@H]2O[C@H](CO[Si](C)(C)C(C)(C)C)[C@@]3(NS(=O)(=O)N=C3N)[C@H]2O[Si](C)(C)C(C)(C)C)c(=O)n(C)c1=O`, the EC50 in experiment [10] was > 7 µM; in [28], 5300 nM.
With `Cc1cn([C@@H]2O[C@H](CO[Si](C)(C)C(C)(C)C)[C@@]3(OS(=O)(=O)C=C3N)[C@H]2O[Si](C)(C)C(C)(C)C)c(=O)n(C)c1=O`, the EC50 in [1] is > 10 µg/mL; in experiment [5], > 3.3 µg/mL; in experiment [7], 2 µg/mL (≈ 3.31 µM); in [8], > 10 µg/mL; in [9], 0.23 µg/mL (≈ 0.381 µM); in experiment [10], > 250 µM. The EC50 in experiment [13] was > 50 µg/mL; in experiment [16], 0.01 µg/mL (≈ 0.0166 µM); in experiment [18], 0.03 µg/mL (≈ 0.0497 µM); in experiment [19], 0.07 µg/mL (≈ 0.116 µM); in experiment [20] it was > 3 µg/mL; in experiment [24] it was 0.22 µg/mL (≈ 0.364 µM). Moreover, the EC50 in [25] is 1.9 µg/mL (≈ 3.15 µM); in [28], 40 nM; in [27], > 10 µg/mL. The “Ratio EC50” value is 7 in [2]; 30 in [3]; 30 in experiment [6]; 30 in experiment [12]; 30 in [14]; 30 in [15]. Moreover, the “Ratio EC50” value in [17] came to 30; in experiment [21], 30; in experiment [23], 30; in [26], 7. Moreover, the IC50 (in general, the concentration at which inhibition is half-maximal) was > 166 µM in [4], > 166 µM in [11], 2400 nM in experiment [29] and > 100 µg/mL in experiment [22].
For the molecule `CNC(=O)CCCCn1c(=O)c(C)cn([C@@H]2O[C@H](CO[Si](C)(C)C(C)(C)C)[C@@]3(OS(=O)(=O)C=C3N)[C@H]2O[Si](C)(C)C(C)(C)C)c1=O`, in experiment [10], the EC50 was > 10 µM.
`Nc1nc2c(ncn2[C@H]2CC[C@@H](COP(=O)(O)OP(=O)(O)OP(=O)(O)O)O2)c(=O)[nH]1` [DIDEOXY GUANOSINE TRIPHOSPHATE]: the IC50 in experiment [4] is 0.244 µM; in experiment [11], 0.224 µM; in experiment [29] it was 224 nM; in [22], 0.14 µg/mL.
